Three molecules from ChEMBL document CHEMBL1154695 (J Med Chem, 2009) can be followed below.

The nature of series [1]: Inhibition of HCV NS3/4A protease. Also on record: species or system Hepacivirus hominis.
For series [2], the system named is Plasma. Put plainly: Stability in human plasma relative to telaprevir. The series is classed as ADME, cell-free. Put shortly:
(§1)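 Rat, dog or human plasma was preincubated at 37 °C and spiked from DMSO stock to a final 1 or 10 μM (final DMSO 1%), in triplicate with shaking. Control was 0.1 M potassium phosphate pH 7.4. Sampling was at 0–120 min (rat, dog) or 0–180 min (human, buffer). Samples were acidified, extracted with ethyl acetate and run on chiral LC-MS/MS (MRM). Epimerization was scored by initial rate and k_H/k_D.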

In series [3] the test system is Plasma. Put plainly: Stability in dog plasma relative to telaprevir. The series is classed as ADME, cell-free, Canis lupus familiaris. In outline: as §1
The test system of series [4] is Plasma. In words: Stability in rat plasma relative to telaprevir. The series is classed as ADME, cell-free. In outline:
as §1

The subject of a further series is Hepatitis C virus. Put plainly: Antiviral activity against HCV by viral replicon assay. It counts as functional, Hepacivirus hominis. For orientation: In antiviral work, replicon cells carry a viral genome segment that copies itself.
Series [5] is described as follows: Stability in potassium phosphate buffer of pH 7. It counts as physicochemical. In outline:
(§2)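 Start concentration 0.25 mg/mL, followed over time at pH 7 in water, pH 7 phosphate (0.05 M) or pH 9 borate (0.1 M). Aliquots were drawn at intervals and HPLC measured the parent and the P1-(R) epimer VRT-394. k_obs is the sum of the forward and reverse epimerization rate constants; relative rate is taken against pH 7 water.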

A short description of series [6]: Stability in boric acid-potassium chloride buffer of pH 9. The series is classed as physicochemical. In outline:
as §2

Series [7] is described as follows: Stability in rat plasma assessed as compound epimerization at 10 uM. It counts as ADME, cell-free. In outline: as §1
Series [8] can be described thus: Terminal half life in Sprague-Dawley rat at 10 mg/kg, po. The series is classed as ADME, organism-based. Also on record: dose 10 mg/kg, route oral. Conditions: in vivo, read-out: beta t1/2 (converted). Put shortly:
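Male Sprague-Dawley rats with cannulas received 10 mg/kg by gavage at 1 mg/mL (10 mL/kg) in a solid dispersion (HPMC-AS/SLS) taken up in 1% HPMC-AS and 10% vitamin E TPGS. Blood was drawn from 0.25 to 24 h into EDTA; plasma was acidified and assayed by LC/MS/MS. Parameters came from noncompartmental analysis.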

The subject of series [9] is Plasma. Put plainly: Stability in human plasma assessed as conversion to VRT-394 at 1 uM after 1 hr.
Series [10] in a line: Chemical stability assessed as compound epimerization in potassium phosphate buffer of pH 7. It counts as physicochemical. Put shortly: as §2
Series [11] relates to Plasma. In words: Stability in human plasma assessed as conversion to VRT-394 at 10 uM after 1 hr. It counts as ADME, cell-free. As to conditions: 1 µM, in the assay text read “1 uM” for “10 uM”.

`CCC[C@@H](NC(=O)[C@@H]1[C@H]2CCC[C@H]2CN1C(=O)[C@@H](NC(=O)[C@@H](NC(=O)c1cnccn1)C1CCCCC1)C(C)(C)C)C(=O)C(=O)NC1CC1`: in series [1], the Ki was above 1000 nM.
With `[2H][C@@](CCC)(NC(=O)[C@@H]1[C@H]2CCC[C@H]2CN1C(=O)[C@@H](NC(=O)[C@@H](NC(=O)c1cnccn1)C1CCCCC1)C(C)(C)C)C(=O)C(=O)NC1CC1`, the Activity result is reported as “Stable” in the series on Plasma [2]; “Stable” in the series with Plasma [3]; “Stable” with Plasma [4]; “Stable” in [5]; “Stable” in [6]; 10% with Plasma [9]. The molecule further returned a Ki in [1] of 20 nM. In the series with Hepatitis C virus, this molecule yielded an IC99 of 4 µM. The half-life at 10 µM in series [7] was above 240 min. Also, the half-life in series [8] is 90 min.
Regarding `CCC[C@H](NC(=O)[C@@H]1[C@H]2CCC[C@H]2CN1C(=O)[C@@H](NC(=O)[C@@H](NC(=O)c1cnccn1)C1CCCCC1)C(C)(C)C)C(=O)C(=O)NC1CC1`, the IC99 in the series on Hepatitis C virus is 3.3 µM. Further, the half-life in series [10] is 2100 min. Also, the Activity in the series with Plasma [11] was found to be 35%.

Broadly, the Ki is the equilibrium dissociation constant of an inhibitor or competing ligand from its target. Low readings indicate higher affinity, high ones lower affinity. For orientation: IC99 means the point of the concentration-response curve where the effect stands at 99%. A lower IC99 goes with an effect from little substance.
